Our source for the IC50 values is ChEMBL document CHEMBL3588829, “Dehydro-β-proline Containing α4β1 Integrin Antagonists: Stereochemical Recognition in Ligand-Receptor Interplay” (ACS Med Chem Lett, 2015).

The target of test [1] is T1, Integrin alpha-4/beta-1 (Homo sapiens, UniProt P05556+P13612). The test is described as follows: Inhibition of human alpha4beta1 integrin expressed in human Jurkat cells assessed as inhibition of cell adhesion to VCAM-1. It is filed as cell-based. The method, boiled down:
(§1)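 Cell adhesion inhibition assay, run on Jurkat with VCAM-1, RPMI8866, K562 or SK-MEL-24 cells. Each experiment was run in quadruplicate and repeated at least three times.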

In test [2] the target is T2, Integrin alpha-4/beta-7 (Homo sapiens, UniProt P13612+P26010).
T2 sequence (P13612 whole entry): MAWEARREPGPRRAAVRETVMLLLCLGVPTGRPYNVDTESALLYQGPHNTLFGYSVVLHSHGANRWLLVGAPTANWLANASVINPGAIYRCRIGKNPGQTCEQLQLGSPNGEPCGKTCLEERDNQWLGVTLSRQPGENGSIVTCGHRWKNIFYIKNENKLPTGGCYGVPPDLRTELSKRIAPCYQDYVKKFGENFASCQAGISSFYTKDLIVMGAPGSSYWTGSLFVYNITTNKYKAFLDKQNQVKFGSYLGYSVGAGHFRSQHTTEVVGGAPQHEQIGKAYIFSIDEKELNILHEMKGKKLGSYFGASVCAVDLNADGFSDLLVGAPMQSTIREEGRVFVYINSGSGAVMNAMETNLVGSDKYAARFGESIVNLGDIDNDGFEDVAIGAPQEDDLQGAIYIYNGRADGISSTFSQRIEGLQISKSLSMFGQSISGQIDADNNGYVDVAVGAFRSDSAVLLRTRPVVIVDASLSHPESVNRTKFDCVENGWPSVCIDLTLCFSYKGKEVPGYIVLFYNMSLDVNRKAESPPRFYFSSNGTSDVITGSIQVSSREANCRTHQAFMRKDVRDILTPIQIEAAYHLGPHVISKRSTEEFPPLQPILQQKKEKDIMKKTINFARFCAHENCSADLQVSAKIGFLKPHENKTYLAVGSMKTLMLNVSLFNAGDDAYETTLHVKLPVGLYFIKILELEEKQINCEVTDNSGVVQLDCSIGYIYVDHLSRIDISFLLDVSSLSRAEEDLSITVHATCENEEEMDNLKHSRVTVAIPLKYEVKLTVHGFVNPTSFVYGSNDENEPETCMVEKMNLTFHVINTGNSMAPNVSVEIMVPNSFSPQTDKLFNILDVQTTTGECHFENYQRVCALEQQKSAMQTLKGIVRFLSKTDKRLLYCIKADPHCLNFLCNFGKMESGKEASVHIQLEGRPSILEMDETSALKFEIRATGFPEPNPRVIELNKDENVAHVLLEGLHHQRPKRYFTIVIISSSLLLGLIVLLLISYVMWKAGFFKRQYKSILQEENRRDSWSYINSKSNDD
T2 sequence (P26010 whole entry): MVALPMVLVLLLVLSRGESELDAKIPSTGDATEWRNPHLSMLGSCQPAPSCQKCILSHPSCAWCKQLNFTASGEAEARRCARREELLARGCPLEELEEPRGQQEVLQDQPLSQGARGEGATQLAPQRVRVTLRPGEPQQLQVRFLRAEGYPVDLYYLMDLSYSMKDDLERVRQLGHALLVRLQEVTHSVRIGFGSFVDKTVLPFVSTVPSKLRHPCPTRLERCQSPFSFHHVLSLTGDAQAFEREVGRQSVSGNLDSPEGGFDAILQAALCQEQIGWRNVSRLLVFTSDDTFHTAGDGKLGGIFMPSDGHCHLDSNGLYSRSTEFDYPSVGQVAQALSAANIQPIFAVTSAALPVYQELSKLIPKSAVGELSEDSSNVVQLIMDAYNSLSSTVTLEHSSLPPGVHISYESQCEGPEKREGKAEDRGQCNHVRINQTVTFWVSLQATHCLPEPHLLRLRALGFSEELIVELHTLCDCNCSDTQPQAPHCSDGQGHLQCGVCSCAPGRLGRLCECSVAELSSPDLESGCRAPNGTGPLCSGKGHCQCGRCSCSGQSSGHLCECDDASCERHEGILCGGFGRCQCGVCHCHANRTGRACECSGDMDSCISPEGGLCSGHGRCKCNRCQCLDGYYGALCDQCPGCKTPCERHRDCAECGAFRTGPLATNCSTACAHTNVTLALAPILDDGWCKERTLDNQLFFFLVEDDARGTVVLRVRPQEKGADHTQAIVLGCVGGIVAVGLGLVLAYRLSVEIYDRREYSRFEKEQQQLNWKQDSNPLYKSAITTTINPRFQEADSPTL
The test is described as follows: Inhibition of human alpha4beta7 integrin expressed in human RPMI8866 cells assessed as inhibition of cell adhesion to MadCam1. Type of test: cell-based. The method, boiled down:
as §1

A short description of test [3]: Inhibition of human […] integrin expressed in human Jurkat cells assessed as inhibition of cell adhesion to ICAM1. It is filed as cell-based.
Test [4] has as its target Integrin alpha-V/beta-3 (Homo sapiens, UniProt P05106+P06756). In words: Inhibition of human alphaVbeta3 integrin expressed in human SK-MEL-24 cells assessed as inhibition of cell adhesion to fibronectin.
Test [5] has as its target Integrin alpha-5/beta-1 (Homo sapiens, UniProt P05556+P08648). The test is described as follows: Inhibition of human alpha5beta1 integrin expressed in human K-562 cells assessed as inhibition of cell adhesion to fibronectin. Type of test: cell-based, K562. The method, boiled down: as §1
Test [6] concerns the target T1, Integrin alpha-4/beta-1. In words: Antagonist activity at human alpha4beta1integrin in human Jurkat cells assessed as reduction of VCAM-1-induced ERK1/2 phosphorylation after 60 mins by Western blot analysis. It is filed as cell-based. The method, boiled down: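 Jurkat cells were serum-starved for 16 h in RPMI-1640 with 1% FBS, then preincubated with compound in suspension for 60 min. They were then kept in suspension or plated on VCAM-1-coated wells, with poly-L-lysine as the nonspecific substrate. After 60 min the cells were lysed and Western blotted for pERK1/2 and total ERK1/2. Densitometry normalized pERK1/2 to tERK1/2 (mean ± SEM, n = 6). IC50 came from a separate concentration series.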
A general note: A western blot detects proteins with antibodies after separation by electrophoresis.

T1 sequence (P05556 whole entry, one chain of several): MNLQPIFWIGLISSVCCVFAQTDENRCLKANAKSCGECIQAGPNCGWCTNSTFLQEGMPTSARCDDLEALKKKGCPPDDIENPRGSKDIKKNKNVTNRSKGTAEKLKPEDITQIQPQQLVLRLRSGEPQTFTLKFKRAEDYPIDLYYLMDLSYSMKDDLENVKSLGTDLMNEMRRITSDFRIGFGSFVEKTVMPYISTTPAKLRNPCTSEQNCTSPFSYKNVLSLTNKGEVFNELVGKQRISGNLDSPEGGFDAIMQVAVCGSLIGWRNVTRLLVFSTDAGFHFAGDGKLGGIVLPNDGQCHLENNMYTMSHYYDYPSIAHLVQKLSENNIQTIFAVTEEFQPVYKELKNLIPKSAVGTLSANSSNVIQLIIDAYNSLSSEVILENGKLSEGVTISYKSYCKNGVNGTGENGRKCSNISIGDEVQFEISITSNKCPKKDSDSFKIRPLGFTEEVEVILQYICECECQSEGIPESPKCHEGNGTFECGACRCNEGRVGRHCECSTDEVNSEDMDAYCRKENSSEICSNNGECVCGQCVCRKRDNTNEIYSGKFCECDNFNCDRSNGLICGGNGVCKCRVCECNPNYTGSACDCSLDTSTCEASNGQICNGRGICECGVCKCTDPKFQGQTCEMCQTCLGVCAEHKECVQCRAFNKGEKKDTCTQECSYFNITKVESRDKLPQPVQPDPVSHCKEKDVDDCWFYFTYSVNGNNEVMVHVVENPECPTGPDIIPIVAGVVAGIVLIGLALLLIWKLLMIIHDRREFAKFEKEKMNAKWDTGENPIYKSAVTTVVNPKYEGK
Sequence of Integrin alpha-5/beta-1 (P05556 21-798 limits assumed): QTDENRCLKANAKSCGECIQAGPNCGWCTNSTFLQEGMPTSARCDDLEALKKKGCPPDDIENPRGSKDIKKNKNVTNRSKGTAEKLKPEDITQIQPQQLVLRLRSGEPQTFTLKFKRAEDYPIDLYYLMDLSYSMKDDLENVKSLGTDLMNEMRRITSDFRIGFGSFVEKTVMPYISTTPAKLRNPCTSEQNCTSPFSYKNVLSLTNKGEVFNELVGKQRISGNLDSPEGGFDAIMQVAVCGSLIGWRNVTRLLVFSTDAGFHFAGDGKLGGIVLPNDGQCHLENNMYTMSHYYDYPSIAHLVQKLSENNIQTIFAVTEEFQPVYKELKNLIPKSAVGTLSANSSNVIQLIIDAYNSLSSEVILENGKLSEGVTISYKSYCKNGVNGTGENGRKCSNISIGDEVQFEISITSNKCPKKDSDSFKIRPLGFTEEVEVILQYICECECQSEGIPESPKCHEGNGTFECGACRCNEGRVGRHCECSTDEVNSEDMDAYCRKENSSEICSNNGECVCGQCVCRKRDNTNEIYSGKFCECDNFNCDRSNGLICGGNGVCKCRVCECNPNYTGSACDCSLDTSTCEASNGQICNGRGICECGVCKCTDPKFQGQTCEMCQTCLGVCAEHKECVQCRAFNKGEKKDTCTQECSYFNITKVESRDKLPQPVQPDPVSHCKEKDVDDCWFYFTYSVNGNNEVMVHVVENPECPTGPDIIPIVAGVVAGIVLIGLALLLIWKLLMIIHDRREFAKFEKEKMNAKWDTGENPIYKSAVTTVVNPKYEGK
Sequence of Integrin alpha-5/beta-1 (P08648 42-894 limits assumed): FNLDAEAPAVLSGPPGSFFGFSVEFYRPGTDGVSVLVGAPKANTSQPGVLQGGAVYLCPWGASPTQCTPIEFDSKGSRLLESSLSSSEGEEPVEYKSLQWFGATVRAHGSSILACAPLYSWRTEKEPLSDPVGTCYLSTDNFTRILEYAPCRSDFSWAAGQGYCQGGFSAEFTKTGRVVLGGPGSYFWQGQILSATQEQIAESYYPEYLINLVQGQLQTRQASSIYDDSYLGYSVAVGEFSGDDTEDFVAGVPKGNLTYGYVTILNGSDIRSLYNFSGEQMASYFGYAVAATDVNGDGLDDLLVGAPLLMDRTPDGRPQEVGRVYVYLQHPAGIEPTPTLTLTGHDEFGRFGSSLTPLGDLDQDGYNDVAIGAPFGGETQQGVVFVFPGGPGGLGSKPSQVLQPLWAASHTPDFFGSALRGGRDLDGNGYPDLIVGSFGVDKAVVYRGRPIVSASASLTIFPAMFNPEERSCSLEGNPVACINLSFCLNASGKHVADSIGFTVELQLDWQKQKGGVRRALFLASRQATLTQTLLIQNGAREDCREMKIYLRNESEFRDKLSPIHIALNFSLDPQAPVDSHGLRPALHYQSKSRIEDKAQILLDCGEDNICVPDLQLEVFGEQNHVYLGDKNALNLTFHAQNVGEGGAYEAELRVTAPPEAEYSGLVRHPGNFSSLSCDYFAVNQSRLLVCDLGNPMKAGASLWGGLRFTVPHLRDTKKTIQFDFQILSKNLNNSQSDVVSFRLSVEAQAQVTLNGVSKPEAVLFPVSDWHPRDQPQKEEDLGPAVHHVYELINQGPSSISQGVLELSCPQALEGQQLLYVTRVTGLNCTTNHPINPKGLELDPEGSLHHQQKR
Sequence of Integrin alpha-5/beta-1 (P08648 895-1049 limits assumed): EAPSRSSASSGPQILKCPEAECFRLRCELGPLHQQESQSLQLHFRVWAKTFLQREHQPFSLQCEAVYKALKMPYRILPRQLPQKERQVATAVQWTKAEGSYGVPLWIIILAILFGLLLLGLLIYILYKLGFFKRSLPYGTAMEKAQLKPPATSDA
Sequence of Integrin alpha-V/beta-3 (P05106 27-788 limits assumed): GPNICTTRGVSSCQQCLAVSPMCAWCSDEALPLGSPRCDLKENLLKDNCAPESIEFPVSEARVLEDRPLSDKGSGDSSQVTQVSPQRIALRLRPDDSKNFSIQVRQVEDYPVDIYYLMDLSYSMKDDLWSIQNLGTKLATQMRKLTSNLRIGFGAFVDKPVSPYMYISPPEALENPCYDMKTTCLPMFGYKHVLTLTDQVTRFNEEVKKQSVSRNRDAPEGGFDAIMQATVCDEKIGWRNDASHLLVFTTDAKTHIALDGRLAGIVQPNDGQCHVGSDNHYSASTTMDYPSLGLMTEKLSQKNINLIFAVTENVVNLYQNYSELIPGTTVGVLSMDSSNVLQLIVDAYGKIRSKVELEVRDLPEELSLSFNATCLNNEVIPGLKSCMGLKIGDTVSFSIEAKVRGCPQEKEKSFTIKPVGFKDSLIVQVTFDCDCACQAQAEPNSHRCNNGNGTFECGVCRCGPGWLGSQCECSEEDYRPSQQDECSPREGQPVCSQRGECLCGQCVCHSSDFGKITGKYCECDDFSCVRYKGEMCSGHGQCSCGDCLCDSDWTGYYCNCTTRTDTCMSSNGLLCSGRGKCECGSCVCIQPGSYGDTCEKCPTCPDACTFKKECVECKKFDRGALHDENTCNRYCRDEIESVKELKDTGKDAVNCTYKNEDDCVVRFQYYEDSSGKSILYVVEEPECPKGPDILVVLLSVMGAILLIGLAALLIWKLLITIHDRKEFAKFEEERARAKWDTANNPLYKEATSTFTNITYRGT
Sequence of Integrin alpha-V/beta-3 (P06756 31-889 limits assumed): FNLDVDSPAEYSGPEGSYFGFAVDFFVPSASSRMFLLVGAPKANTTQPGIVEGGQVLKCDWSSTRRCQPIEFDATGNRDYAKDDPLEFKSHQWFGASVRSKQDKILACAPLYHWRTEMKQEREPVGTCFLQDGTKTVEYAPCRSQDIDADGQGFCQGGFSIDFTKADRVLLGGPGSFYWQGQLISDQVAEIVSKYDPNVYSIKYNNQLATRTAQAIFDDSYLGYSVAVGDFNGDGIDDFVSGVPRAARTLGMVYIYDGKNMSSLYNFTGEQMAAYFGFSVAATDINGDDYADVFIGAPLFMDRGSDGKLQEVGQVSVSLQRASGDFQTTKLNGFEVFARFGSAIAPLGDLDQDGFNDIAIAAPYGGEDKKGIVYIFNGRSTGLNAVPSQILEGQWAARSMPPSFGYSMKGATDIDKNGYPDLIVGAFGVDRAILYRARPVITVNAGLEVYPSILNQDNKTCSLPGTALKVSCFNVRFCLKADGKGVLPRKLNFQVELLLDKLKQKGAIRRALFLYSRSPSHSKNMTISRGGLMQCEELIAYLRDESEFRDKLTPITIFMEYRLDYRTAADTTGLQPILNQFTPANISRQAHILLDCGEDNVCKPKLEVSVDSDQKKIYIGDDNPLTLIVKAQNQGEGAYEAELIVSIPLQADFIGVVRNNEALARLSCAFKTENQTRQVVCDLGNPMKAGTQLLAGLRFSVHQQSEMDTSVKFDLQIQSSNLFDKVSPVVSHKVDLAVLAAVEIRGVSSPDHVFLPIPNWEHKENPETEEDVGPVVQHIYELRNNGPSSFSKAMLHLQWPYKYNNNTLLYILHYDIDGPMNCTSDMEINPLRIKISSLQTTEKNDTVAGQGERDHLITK
Sequence of Integrin alpha-V/beta-3 (P06756 891-1048 limits assumed): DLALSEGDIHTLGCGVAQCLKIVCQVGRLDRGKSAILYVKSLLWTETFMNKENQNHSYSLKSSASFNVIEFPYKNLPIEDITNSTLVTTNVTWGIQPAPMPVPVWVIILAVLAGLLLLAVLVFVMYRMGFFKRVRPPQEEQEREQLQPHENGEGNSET

Regarding `Cc1ccccc1NC(=O)N1CC=C(C(=O)NCc2ccc(NC(=O)CC(=O)O)cc2)[C@@H]1C(C)C`, the IC50 (in general, the concentration needed to halve the response being measured) in test [1] worked out at 0.11 µM.
Still for that read-out and setting: next, `Cc1ccccc1NC(=O)N1CC=C(C(=O)NCc2ccc(NC(=O)CC(=O)O)cc2)[C@H]1C(C)C`: 0.25 µM.
Still for that read-out and setting: the same measure for `Cc1ccccc1NC(=O)Nc1ccc(CNC(=O)C2=CCN(C(=O)CC(=O)O)[C@H]2C(C)C)cc1`: above 1 µM.
In the case of `Cc1ccccc1NC(=O)Nc1ccc(CNC(=O)C2=CCN(C(=O)CC(=O)O)[C@@H]2C(C)C)cc1`, the 50% inhibitory concentration (IC50) in test [2] is 0.27 µM; in test [3] it was above 1 µM; in test [4] it was above 1 µM; in test [5], above 1 µM; in test [6] it was 0.01 µM; in test [1] it was 0.01 µM.
In the case of `Cc1ccccc1NC(=O)Nc1ccc(CNC(=O)C2=CCN(C(=O)CC(=O)O)[C@H]2C2CCCCC2)cc1`, in test [1], the half-maximal inhibitory concentration (IC50) was above 1 µM.
Turning to `Cc1ccccc1NC(=O)Nc1ccc(CNC(=O)C2=CCN(C(=O)CC(=O)O)[C@@H]2C2CCCCC2)cc1`, the concentration for half-maximal inhibition (IC50) is 0.343 µM in test [2]; above 1 µM in test [3]; above 1 µM in test [4]; above 1 µM in test [5]; 0.131 µM in test [6]; 0.062 µM in test [1].
